Yeast tox = Compounds toxic to wild-type S. cerevisiae growth. 30,000 tested, 0.3% active. A595 turbidity, 16 h. AID 685. growth inhibition, % at 25 µM (by protocol);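 active means mutant and wild-type yeast strains alike exhibit over 30% growth inhibition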;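 further: 0% = untreated cell controls and 100% = YPD media blanks without cells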
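Test system: Wild-type and eIF2Bepsilon-R284H mutant S. cerevisiae, screened separately | Dosing: Single 25 µM compound dose in 0.2% DMSO | Schedule: 16 h compound exposure during growth at 30 °C | Detection: A595 turbidity | Evaluation: Growth inhibition (%) versus cell controls and blanks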
eIF2B yeast act = modulators of yeast eIF2B activity; S. cerevisiae eIF2B-epsilon R284H, GCN4-lacZ luminescence; inhibition, % at 25 µM (by protocol); 27,000 tested, 0.91% active;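 active means mutant luminescence inhibited past about 50% while wild type luminescence and mutant growth stay under set limits, limit read from the data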
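Assay system: yeast eIF2B-epsilon R284H mutant carrying GCN4–beta-galactosidase fusion / Buffer or medium: YPD / Incubation: 16 h growth with compound at 30 °C, 90 min Beta-Glo step / Detection: Beta-Glo luminescence after Z-buffer lysis, growth by 595 nm absorbance / Read-out: % inhibition of reporter signal and growth versus controls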
Numbers without * were called inactive. An excerpt weighted towards active compounds, which were near 1% of everything screened.

For CN(C)CCn1c(=O)n(Cc2ccco2)c(=O)c2c3c(sc21)CCCCC3 the results were Yeast tox 24.
Screening CCCCCC(=O)Nc1ccc(N2CCN(C(=O)CCC)CC2)cc1 returned Yeast tox -4 and eIF2B yeast act 5.
For N=c1c(C(=O)NC2CCCCC2)cc2c(=O)n3ccccc3nc2n1CCN1CCOCC1 the results were Yeast tox -2 and eIF2B yeast act 23.
For CCN(CC)C(=O)C(Sc1ccccc1)c1ccccc1 (stereo not given) the results were Yeast tox 25 and eIF2B yeast act -35.
CN1CCc2nc(SCC(=O)Nc3ccc(Cl)cc3)c(C#N)cc2C1 was read as Yeast tox -14 and eIF2B yeast act 62*.
Screening CCCCN(C(=O)Cn1nnc2ccccc21)C(C(=O)NCCOC)c1ccccc1 (stereo not given) returned Yeast tox 7 and eIF2B yeast act 57*.
For CCn1c(COc2ccc3c(c2)OCO3)nnc1SCC(=O)c1ccc(Cl)cc1 the results were Yeast tox -9 and eIF2B yeast act -8.
Screening COc1ccc(NC(=O)/C(Cl)=C(/Cl)S(=O)(=O)Cc2ccc(C)cc2)cn1 returned Yeast tox 2 and eIF2B yeast act 30.
Screening COc1ccccc1NC(=O)CSc1nc2n[nH]c(C)c2c(=N)n1-c1ccccc1Cl returned Yeast tox -12 and eIF2B yeast act 9.
Cc1cc(=O)[nH]c(N=N/C(=N/Nc2ccc(O)cc2)c2ccccc2)n1 was read as Yeast tox -1 and eIF2B yeast act 50*.
COC(=O)CSc1nnc(CNS(=O)(=O)c2ccc(Cl)cc2)n1C was read as Yeast tox -4.
`CC1=C(C#N)c2nc(N)c(C#N)c(C)c2/C1=C\c1ccccc1` gave Yeast tox 53* and eIF2B yeast act 36.
`C=CCN(C(C)=O)C1CC(=O)N(c2ccc(OCCC)cc2)C1=O` (stereo not given) gave Yeast tox 6.
CCCCCn1c(SCC(=O)OCC)nc2cc(C(=O)NCc3ccco3)ccc2c1=O was read as Yeast tox -7 and eIF2B yeast act 56*.
Screening N/C(Cc1ccc(Cl)cc1)=N\OC(=O)c1ccccc1 returned Yeast tox 71* and eIF2B yeast act 0.
Screening CCOC(=O)C1=C(C)NC(C)=C(C(=O)OCC)C1C(=O)OCC(=O)N1CCc2ccccc2C1 returned Yeast tox 0 and eIF2B yeast act 59*.
`CN(C)C(=O)Cn1nc(-c2ccccc2)c2ccccc2c1=O` gave eIF2B yeast act 10.
Screening Cc1cc(C)c(S(=O)(=O)N2CCC(C(=O)NCc3ccc(Cl)cc3Cl)CC2)c(C)c1 returned Yeast tox 82*.
For COc1ccc(CN(CC2CCCO2)C(=O)CN2C(=O)COc3ccccc32)cc1OC (stereo not given) the results were Yeast tox 2 and eIF2B yeast act -23.
For CC(NC(=O)c1cccs1)C(=O)NC1=NCCS1 (stereo not given) the results were eIF2B yeast act 23.
For CC(C)C(CCN1C(=O)CCC1=O)C1CCOC(C)(C)C1 (stereo not given) the results were Yeast tox 7 and eIF2B yeast act -2.
For CCC(C)(C)n1nnnc1CN1CCN(C(c2ccccc2)c2ccccc2)CC1 the results were Yeast tox 14 and eIF2B yeast act -6.
For CCOC(=O)c1cc(C)n(Cc2ccc(OCC)c(OC)c2)c1C the results were Yeast tox 13.
`COc1cc(C(=S)N2CCCC2)cc(OC)c1O` gave Yeast tox -10 and eIF2B yeast act 57*.
Screening CCOc1ccc(N2C(=O)C(Cl)=C(Nc3ccccc3O)C2=O)cc1 returned Yeast tox 31 and eIF2B yeast act 26.
Screening COc1ccc(-n2c(COc3cccc4ccccc34)nnc2SCC(=O)NCc2ccco2)cc1 returned Yeast tox 47 and eIF2B yeast act 23.
For COc1ccccc1/C=N/n1c(C)nnc1-n1nc(C)cc1C the results were Yeast tox 7 and eIF2B yeast act 17.
COc1cc(S(=O)(=O)N2CCN=C2c2ccccc2)ccc1F was read as Yeast tox inconclusive and eIF2B yeast act -20.
For COc1ccccc1CNC(=O)CN(c1ccc(C)cc1)S(=O)(=O)c1c(C)nn(C)c1C the results were Yeast tox 7 and eIF2B yeast act 51*.
CCCC(C(=O)c1ccccc1)n1cncn1 (stereo not given) was read as Yeast tox 2 and eIF2B yeast act 6.
`COC(=O)c1ccccc1NC(=O)CSc1nc(-c2ccco2)cc(C(F)(F)F)n1` gave Yeast tox -5 and eIF2B yeast act 66*.
Cc1ccc(OCCCC(=O)Nc2ccc(S(=O)(=O)Nc3cc(C)on3)cc2)cc1 was read as Yeast tox 2 and eIF2B yeast act 53*.
For CCOC(=O)C(C(=O)OCC)C(C(=O)OCC)N1CCOCC1 (stereo not given) the results were Yeast tox 33* and eIF2B yeast act 5.
Screening CC(=O)CSc1nnc(Cc2ccc3c(c2)OCO3)o1 returned Yeast tox -3.
For O=C(CC(c1ccco1)C1CCCCC1=O)c1ccccc1 (stereo not given) the results were Yeast tox 14 and eIF2B yeast act 12.
For Cc1ccc2c(c1)N(CC(=O)N1CCCCCC1)C(=O)CO2 the results were Yeast tox 3 and eIF2B yeast act -23.
CCOC(=O)Cn1c(=O)c(-c2ccccc2NCc2ccccc2)nc2ccccc21 was read as Yeast tox -30 and eIF2B yeast act 58*.
COc1ccc(C2(O)CCN(Cc3nnnn3Cc3ccc(C)cc3)CC2)cc1 was read as Yeast tox 11 and eIF2B yeast act -6.
Screening CC(C)NC(=O)CSc1nc2ccccc2c(=O)n1CCCOC(C)C returned Yeast tox 8 and eIF2B yeast act -5.
Screening Cc1cc(C)n(CCn2nc(C)cc2C)n1 returned Yeast tox -12 and eIF2B yeast act 29.
`O=C(O)CCC(=O)N1CCN(c2cccc(Cl)c2)CC1` gave Yeast tox -2 and eIF2B yeast act 35.
CC(C)c1ccc2c(c1)C1(NN=C(c3ccccc3)S1)C(=O)N2 (stereo not given) was read as Yeast tox 7 and eIF2B yeast act -2.
Screening O=C(CC1Nc2ccccc2NC1=O)NC1CCCCC1 (stereo not given) returned Yeast tox -16 and eIF2B yeast act 58*.
Screening Cc1ccc2nc(C3CCN(S(=O)(=O)c4ccc5ccccc5c4)CC3)[nH]c2c1 returned Yeast tox 18.
O=c1c2ccccc2c(C=NCCc2ccccc2)c(O)n1Cc1ccccc1 was read as Yeast tox 18 and eIF2B yeast act -12.
For Cc1nc(N2CCN(C(=O)c3ccco3)CC2)c2c3c(sc2n1)CCCC3 the results were Yeast tox 8 and eIF2B yeast act 53*.
`C=CCn1c(SCC(=O)Nc2sccc2C(N)=O)nc2ccccc2c1=O` gave Yeast tox -12 and eIF2B yeast act 19.
`S=c1[nH]nc(-c2cc3ccccc3o2)n1Cc1ccccc1` gave Yeast tox 11 and eIF2B yeast act 11.
For CCOc1cc(C(=O)Nc2cccc3ncccc23)cc(OCC)c1OCC the results were Yeast tox 13.
COC(=O)c1cc2occc2n1CC(=O)Nc1ccc(OC)c(OC)c1 was read as Yeast tox -2 and eIF2B yeast act 60*.
CCC(C)Oc1cccc(OCCCCN2C(=O)NC(C)(C)C2=O)c1 (stereo not given) was read as Yeast tox -12 and eIF2B yeast act 51*.

Compound activity deposited in PubChem by PCMD.
